Source: PubChem BioAssay (several laboratories)
D1 mod: D1 CRE-luciferase signal change, two-sided – cell-based, HEK293 D1, dopamine EC30, D1 allosteric modulator project, primary screen; D(1A) dopamine receptor (Homo sapiens), P21728; dopamine EC30 potentiation; actives deviate in either direction; B-score at 10 µM; 58,000 tested, 5.9% active;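 active = luminescence count or its row- and column-corrected plate score outside the 99.7% band of the plate's sample wells, on either side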
M1 antagonist: antagonists of rat M1 muscarinic receptor. CHO-M1 cells, Fluo-4 calcium, ACh EC80 antagonist mode; stronger effect = lower value. B-score at 10 µM. 64,000 tested, 3.4% active. Muscarinic acetylcholine receptor M1 (Rattus norvegicus), P08482;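 active = calcium fluorescence response, raw or row-and-column corrected B-score, differing from the plate sample mean either way at a set confidence level, mostly lower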
M1 ag: M1 muscarinic receptor agonists, primary screen, CHO-M1 cells, Fluo-4 calcium, agonist mode | Fluo-4 calcium fluorescence; stronger effect = higher value | B-score at 10 µM | 64,000 tested, 3% active;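 active = fluorescence rise, raw or as B-score row- and column-corrected plate score, outside the 99.7% band of its plate's samples, either direction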
S1P3 agonist: human S1P3 receptor agonists, primary screen, cell-based, primary and confirmation, NFAT-BLA reporter | AID 373, 2006 | S1P3 NFAT-BLA reporter cells, agonism, FRET ratio; relative to 1 µM S1P, basal subtracted | 60,000 tested, 0.1% active | activation, % at 4.5 µM | Sphingosine 1-phosphate receptor 3 (Homo sapiens), Q99500;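 active = activation above the screen-wide mean plus 3 SD, cut at about 4.5% in these data, passing the limit was not always enough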
Target sequence (Q99500 whole entry, looked up): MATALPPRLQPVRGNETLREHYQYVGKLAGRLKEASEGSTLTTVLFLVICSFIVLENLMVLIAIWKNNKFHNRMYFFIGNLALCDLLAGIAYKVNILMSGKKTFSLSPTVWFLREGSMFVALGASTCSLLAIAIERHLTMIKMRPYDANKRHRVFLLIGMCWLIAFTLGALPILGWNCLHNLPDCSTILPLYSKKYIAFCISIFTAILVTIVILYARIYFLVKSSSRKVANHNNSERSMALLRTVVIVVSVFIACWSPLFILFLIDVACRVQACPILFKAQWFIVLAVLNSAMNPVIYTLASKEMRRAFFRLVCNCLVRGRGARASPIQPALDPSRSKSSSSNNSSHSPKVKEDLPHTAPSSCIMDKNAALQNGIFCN
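Assay system: CHO cells stably expressing human S1P3, Gα16 and NFAT-β-lactamase reporter. Timing: overnight plating, 4 h compound 37 °C, 2 h substrate RT. Signal: β-lactamase FRET emission ratio 460/535 nm. Measure: percent activation versus median 1 µM S1P response, basal-subtracted, per plate. Repeats: primary screen single test, confirmation screen in triplicate.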
S1P1 ag pot: S1P1 agonists and agonism potentiators, primary screen, cell-based, primary and confirmation screens, CRE-bla reporter. 56,000 tested, 0.57% active. AID 449, 2006. S1P1 CRE-bla cells, forskolin, beta-lactamase FRET, potentiator mode; S1P1 agonist co-added at EC20, 2 nM; 100% = saturating reference agonist, 0% = basal. Sphingosine 1-phosphate receptor 1 (Homo sapiens), P21453. activation, % at 9.5 µM;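 active = activation above a cutoff set at the mean activation of all tested compounds plus 3 SD, cut at about 54% in these data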;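 also: forskolin at 4 µM as EC80 and the EC20 agonist is SEW2871; 100% = SEW2871 at its EC100 plus forskolin at EC80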
M1 antag confirm: rat M1 muscarinic receptor antagonists, confirmation, CHO cells, Fluo-4 calcium, duplicate | shares compounds with M1 antagonist | ACh EC80 antagonism; stronger effect = lower value | calcium response (max-min fluorescence) at 10 µM | 1,700 tested, 43% active;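 active = calcium response below the same-plate mean of wells given acetylcholine alone at its 80%-effect dose, minus 3 SD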;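 also: raw fluorescence intensity difference in arbitrary instrument units and not normalized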
mGluR4 antag: human mGluR4 response to M1 antagonist hits, M1 allosteric modulator project, cell-based, antagonist mode, secondary assay 1 | AID 678, 2007 | CHO-mGluR4 calcium flux, Fluo-4 fluorescence, glutamate EC80; stronger effect = lower value | shares compounds with M1 antagonist | 1,700 tested, 0.9% active | fluorescence response (max-min) at 10 µM;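 active = fluorescence response below the plate's average for near-maximal glutamate wells, less 3 SD of those wells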;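 also: raw unnormalized fluorescence span taken in the window right after glutamate addition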
* = called active by the depositor; · = no result shown. Only some compounds are listed: those with a hit (about 11% of all), similar ones and a draw of the others.

SMILES | D1 mod | M1 antagonist | M1 ag | S1P3 agonist | S1P1 ag pot | M1 antag confirm | mGluR4 antag
Cc1nn(C(C)C(=O)O)c2ccccc12 (centres undefined) | 0.33 | -0.029 | 0.16 | 0 | -12 | · | ·
COc1ccccc1NC(=O)CSc1nc(O)cc(=O)[nH]1 | -0.47 | -0.96 | 0.18 | 0 | 0 | · | ·
COc1ccc(CNC(=O)C2CCCN(S(=O)(=O)c3c(C)nn(C)c3C)C2)cc1 (centres undefined) | -0.34 | 0.5 | 0.063 | 1 | -11 | · | ·
CN(C)c1cccc(C(=O)OCC(=O)NCC2CCCO2)c1 (centres undefined) | -0.28 | -0.079 | 0.079 | -2 | -1 | · | ·
Cc1ccc(Cn2c(NCCCn3ccnc3)nc3c2c(=O)n(C)c(=O)n3C)cc1 | 3.1 | 0.014 | -0.0045 | -1 | 4 | · | ·
Cc1ccc2[nH]c3c(c2c1)CN(C(=O)CN1CCSCC1)CC3 | -0.36 | -3.1* | 1.4 | -1 | -8 | 476 | 223
CC(=O)C1=C(C)Nc2ncnn2C1c1ccc(Cl)cc1Cl (centres undefined) | -0.12 | 0.44 | -0.06 | -1 | 4 | · | ·
COCCn1c(SCC(=O)Nc2ccc(S(=O)(=O)N3CCOCC3)cc2)nc2ccccc21 | -0.19 | -7.6* | -0.34 | 0 | 7 | 348* | 270
CCCCN(C)C(=O)C1CCN(C/C(C)=C/c2ccccc2)CC1 | -0.67 | -4* | -0.6 | -1 | -21 | 520* | 222
CCN1CCN(c2nc3c(c(=O)n(C)c(=O)n3C)n2CCSc2nccc(C)n2)CC1 | 0.037 | -0.063 | -0.41 | 1 | -13 | · | ·
CCCCOc1ccc(CNn2c(C)nc3ccccc3c2=O)cc1 | · | 0.0013 | -0.48 | -1 | 28 | · | ·
CN(C1CCCCC1)S(=O)(=O)c1ccc(S(=O)(=O)N2CCCC2)cc1 | -0.53 | -3.3* | 0.3 | 0 | 13 | 327* | 236
Cc1ccc2[nH]c3c(N4CCOCC4)ncnc3c2c1 | -0.32 | 0.11 | 1.6 | -1 | -6 | · | ·
O=c1c2ccccc2nc(SCc2nc(-c3ccccc3)no2)n1-c1ccc(F)cc1 | -0.39 | -0.42 | -1.8 | -2 | 3 | · | ·
CCOC(=O)C1(CCSC)NC(c2ccco2)C2C(=O)N(C)C(=O)C21 (centres undefined) | -0.19 | 0.24 | 0.48 | -1 | 1 | · | ·
O=C(NC(=O)c1ccccc1)NC1(C(F)(F)F)OCCO1 | -0.25 | -19* | 0.22 | 0 | · | 695 | 181
CCN(CC(=O)NCCc1ccc(S(N)(=O)=O)cc1)Cc1nc2ccccc2c(=O)[nH]1 | · | -2* | 0.03 | 0 | -21 | 636 | 238
COCCCNC(=O)CSC1=Nc2ccccc2C2=NC(CC(=O)NCc3ccccc3)C(=O)N12 (centres undefined) | -0.064 | -2.5* | 0.033 | 0 | 2 | 678 | 246
O=c1c2cnn(-c3ccccc3Cl)c2ncn1Cc1cccnc1 | -0.84 | 0.86 | -0.58 | 1 | -10 | · | ·
COc1cc2nc3c4ccccc4n(CC#N)c3nc2cc1OC | 2.1 | 0.81 | -0.4 | 1 | -34 | · | ·
CCN(CCCNC(=O)CN(C)S(=O)(=O)c1ccc2c(c1)CCC(=O)N2)c1cccc(C)c1 | 1.6 | -0.021 | 0.36 | 0 | 2 | · | ·
CCOc1ccc2nc(N3CCC(C(=O)N4CCN(C5CCCCC5)CC4)CC3)sc2c1 | -1.3 | -2.9* | -2.2 | 0 | -8 | 378* | 243
COc1ccc(C(=O)N2CCC(C(=O)Nc3ccccc3OC)CC2)cc1 | -0.34 | -5* | 0.19 | -1 | 0 | 644 | 249
CCCOc1ccc(N2C(=O)CC(N3CCC(c4nncn4CC)CC3)C2=O)cc1 (centres undefined) | 0.0097 | 0.031 | -0.44 | -1 | -32 | · | ·
CN(CCC#N)CC(=O)Nc1ccc(NC(=O)CN(C)CCC#N)cc1 | · | -14* | 0.74 | 0 | -15 | 697 | 242
SMILES | D1 mod | M1 antagonist | M1 ag | S1P3 agonist | S1P1 ag pot | M1 antag confirm | mGluR4 antag
CCOC(=O)CSc1nc(-c2cccs2)nc2c1c(=O)n(C)c(=O)n2C | · | -0.35 | 0.33 | -1 | -2 | · | ·
CCCS(=O)(=O)N1CCCC(C(=O)N2CCC(Cc3ccccc3)CC2)C1 (centres undefined) | -0.74 | -5.2* | -0.39 | -1 | -3 | 577 | 260
Cc1c(C#N)c(SCC(N)=O)nc2c1CCCC2 | · | -2* | 0.28 | -1 | -16 | 648 | 246
O=C(c1cccs1)N1CCN(CCc2ccccc2)CC1 | -2.1 | -0.12 | -0.1 | 0 | 7 | · | ·
CCCCCn1c(=O)[nH]c2cc(C(=O)NCCCN3CCCCC3)ccc2c1=O | -1 | -0.61 | -0.85 | · | · | · | ·
CCN1CCN(Cc2cc(=O)oc3cc(C)cc(C)c23)CC1 | -1.4 | -1.2* | -2.1 | -1 | -9 | 461* | 253
O=C(CN1CCOCC1)OCCCC1CCCCC1 | · | -3.9* | -0.9 | -1 | 4 | 517 | 194
CN1C(=O)c2ccccc2C(C(=O)O)C1c1cn(C)c2ccccc12 (centres undefined) | 0.23 | 0.02 | -0.9 | -1 | 12 | · | ·
CSc1nc2sc3c(c2c(=O)n1C1CCCCC1)CCN(C)C3 | · | -4.8* | -0.038 | -2 | 3 | 185* | 218
CCCCn1c(=O)n(CC(O)c2ccccc2)c(=O)c2c1ncn2C1CCCC1 (centres undefined) | 0.22 | -3.8* | -0.17 | 0 | 11 | 450 | 199
CCOC(=O)N1CCC(Nc2c(NCCCN(CC)c3cccc(C)c3)c(=O)c2=O)CC1 | -0.063 | 0.69 | 1.2 | -1 | -8 | · | ·
CC(C)NC(=O)Cn1nnc(-c2cccc(NC(=O)c3ccccc3F)c2)n1 | -0.48 | -17* | 0.58 | -1 | 29 | 634 | 250
Cc1cccc(C)c1OCC(=O)Nn1c(C)nc2ccccc2c1=O | · | -0.064 | -0.2 | 0 | 15 | · | ·
O=C(NCCN1CCN(C(=O)c2cccs2)CC1)c1cccs1 | -0.42 | -2.3* | -0.6 | 0 | -11 | 560 | 234
Cc1ccc2nc(NC(=O)Cn3cc4c(n3)CCCCC4)sc2c1 | -0.092 | -0.12 | -0.61 | 0 | -13 | · | ·
CCOC(=O)c1ccc(COC(=O)c2cc3ccccc3oc2=O)o1 | 1.4 | -2.4* | 0.083 | -1 | 5 | 473* | 206
CS(=O)(=O)Nc1ccc(Cc2ccc(NS(C)(=O)=O)cc2)cc1 | -1.3 | -3.2* | -0.065 | -1 | 28 | 552 | 230
